Results published in ChEMBL document CHEMBL1124727, “Neuronal mapping of the heart with 6-[18F]fluorometaraminol” (1990).

How the values were obtained:
Canis familiaris [1] = assay: Tissue concentration in dog liver 24 hr after iv administration; format: functional, Canis lupus familiaris
In short: (§1)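 Dogs (one to three per time point) received bolus cephalic vein injection of 92–100 μCi ³H tracer in 2.0 mL sterile acetate buffer pH 4.5; sacrificed 30 min or 24 h later by iv sodium pentobarbital. Duplicate organ samples oxidized and liquid-scintillation counted with background/efficiency correction; % kg dose/g ± SEM; heart ratio uses left ventricle/blood.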

Canis familiaris [2] = assay: Tissue concentration in dog liver 0.5 hr after iv administration; format: functional, Canis lupus familiaris
In short: (§2)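 Dogs given ³H tracer (92–100 μCi) as iv cephalic-vein bolus in 2.0 mL sterile acetate buffer pH 4.5; 1–3 dogs per time point. Killed 30 min (or 24 h) later by iv pentobarbital; duplicate tissue samples oxidized and liquid-scintillation counted with background and efficiency correction. Expressed as % kg dose/g; ratio = left ventricle to blood.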

Canis familiaris [3] = assay: Tissue concentration in dog heart 0.5 hr after iv administration; format: functional, Canis lupus familiaris; in short: as §1
Canis familiaris [4] = assay: Tissue concentration in dog heart 24 hr after iv administration; format: functional, Canis lupus familiaris; in short: as §1
Canis familiaris [5] = assay: Tissue concentration in dog lung 24 hr after iv administration; format: functional, Canis lupus familiaris; in short: as §1
Canis familiaris [6] = assay: (§3) Tissue concentration in dog left ventricle to blood ratio 0.5 hr after iv administration; format: functional, Canis lupus familiaris; in short: as §1
Canis familiaris [7] = assay: Tissue concentration in dog left ventricle to blood ratio 24 hr after iv administration; format: functional, Canis lupus familiaris; in short: as §1
Canis familiaris [8] = assay: Tissue concentration in dog spleen 24 hr after iv administration; format: functional, Canis lupus familiaris; in short: as §1
Canis familiaris [9] = assay: Tissue concentration in dog blood 24 hr after iv administration; format: functional, Canis lupus familiaris; in short: as §1
Canis familiaris [10] = assay: Tissue concentration in dog lung 0.5 hr after iv administration; format: functional, Canis lupus familiaris; in short: as §1
Canis familiaris [11] = assay: Tissue concentration in dog blood 0.5 hr after iv administration; format: functional, Canis lupus familiaris; in short: as §2
Canis familiaris [12] = assay: Tissue concentration in dog spleen 0.5 hr after iv administration; format: functional, Canis lupus familiaris; in short: as §1
Rattus norvegicus [13] = assay: Neuronal selectivity expressed as Concentration in left atrium after iv administration in rat, pretreated with 6-hydroxydopamine (control = 5.26+/-0.43); format: functional, organism-based; conditions: Cardiac atrium
Rattus norvegicus [14] = assay: Neuronal selectivity expressed as Concentration in right ventricle after iv administration in rat, pretreated with 6-hydroxydopamine (control = 6.10+/-0.45); format: functional, organism-based; conditions: Heart right ventricle
Rattus norvegicus [15] = assay: Neuronal selectivity expressed as Concentration in right atrium after iv administration in rat, pretreated with 6-hydroxydopamine (control = 5.19+/-0.14); format: functional, organism-based; conditions: Cardiac atrium
Rattus norvegicus [16] = assay: Neuronal selectivity expressed as Concentration in left ventricle after iv administration in rat, pretreated with 6-hydroxydopamine (control = 5.38+/-0.39); format: functional, organism-based; conditions: Heart left ventricle
Rattus norvegicus [17] = assay: Neuronal selectivity expressed as Concentration in blood after iv administration in rat, pretreated with 6-hydroxydopamine (control = 0.062+/-0.012); format: functional, organism-based
Rattus norvegicus [18] = assay: Neuronal selectivity expressed as Concentration in spleen after iv administration in rat, pretreated with 6-hydroxydopamine (control = 1.88+/-0.25); format: functional, organism-based
Rattus norvegicus [19] = species: Rattus norvegicus; assay: Percent change in [3H]metaraminol concentration in blood of sympathectomized rat, pretreated with 6-hydroxydopamine
Rattus norvegicus [20] = species: Rattus norvegicus; assay: Percent change in [3H]metaraminol concentration in right ventricle of sympathectomized rat, pretreated with 6-hydroxydopamine
Rattus norvegicus [21] = species: Rattus norvegicus; assay: Percent change in thallium-201 concentration in left ventricle of sympathectomized rat, pretreated with 6-hydroxydopamine; format: functional, Heart left ventricle
In short: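 Blood-perfusion check in rats under same 6-hydroxydopamine protocol (100 mg/kg ip, 5 days before tracer): thallium-201 23–28 μCi iv via femoral vein, decapitation 90 min later, N = 6; percent change in tissue radioactivity of treated versus control rats.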

Rattus norvegicus [22] = species: Rattus norvegicus; assay: Percente change in thallium-201 concentration in left atrium of sympathectomized rat, pretreated with 6-hydroxydopamine; format: functional, Cardiac atrium
In short: (§4)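 Female Sprague-Dawley rats (200–300 g) given 6-hydroxydopamine HBr 100 mg/kg ip, freshly made in saline, 5 days before tracer; controls got vehicle. Thallium-201 (23–28 μCi) iv via femoral vein; decapitated 90 min later; tissue radioactivity counted; N = 6. Value is % change in treated versus control tissue concentration.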

Rattus norvegicus [23] = species: Rattus norvegicus; assay: Percent change in thallium-201 concentration in spleen of sympathectomized rat, pretreated with 6-hydroxydopamine; format: functional
Rattus norvegicus [24] = species: Rattus norvegicus; assay: Percent change in thallium-201 concentration in right atrium of sympathectomized rat, pretreated with 6-hydroxydopamine; format: functional, Cardiac atrium; in short: as §4
Rattus norvegicus [25] = species: Rattus norvegicus; assay: Percentage change in thallium-201 in spleen of sympathectomized rat, pretreated with 6-hydroxydopamine; format: functional; in short: as §4
Rattus norvegicus [26] = species: Rattus norvegicus; assay: Percentage change in thallium-201 in blood of sympathectomized rat, pretreated with 6-hydroxydopamine; format: functional; in short: as §4
Rattus norvegicus [27] = species: Rattus norvegicus; assay: Percentage change in thallium-201 in left ventricle of sympathectomized rat, pretreated with 6-hydroxydopamine; format: functional, Heart left ventricle; in short: as §4
Rattus norvegicus [28] = species: Rattus norvegicus; assay: Percentage change in thallium-201 in right ventricle of sympathectomized rat, pretreated with 6-hydroxydopamine; format: functional, Heart right ventricle; in short: as §4
Canis familiaris [29] = assay: as §3; format: functional, Canis lupus familiaris; in short: as §2; remark: listed apart in the source

Row | SMILES | [3H] concentration (Canis familiaris [1]) [% kg dose g-1] | [3H] concentration (Canis familiaris [2]) [% kg dose g-1] | [3H] concentration (Canis familiaris [3]) [% kg dose g-1] | [3H] concentration (Canis familiaris [4]) [% kg dose g-1] | [3H] concentration (Canis familiaris [5]) [% kg dose g-1] | [3H] concentration (Canis familiaris [6]) | [3H] concentration (Canis familiaris [7]) | [3H] concentration (Canis familiaris [8]) [% kg dose g-1] | [3H] concentration (Canis familiaris [9]) [% kg dose g-1] | [3H] concentration (Canis familiaris [10]) [% kg dose g-1] | [3H] concentration (Canis familiaris [11]) [% kg dose g-1] | [3H] concentration (Canis familiaris [12]) [% kg dose g-1] | Change (Rattus norvegicus [22]) [%] | Change (Rattus norvegicus [24]) [%] | further results
1 | C[C@H](N)[C@H](O)c1cccc(O)c1 (stereo in doubt; form 1) [METARAMINOL] | 0.13 | 0.42 | 0.55 | 0.59 | 0.03 | 18 | 74 | 0.5 | 0.008 | 0.2 | 0.03 | 0.81 | – | – | –
2 | C[C@H](N)[C@H](O)c1cccc(O)c1 (stereo in doubt; form 2) | – | – | – | – | – | – | – | – | – | – | – | – | – | – | Concentration (Rattus norvegicus [13]): 0.75 % dose g-1; Concentration (Rattus norvegicus [14]): 1.32 % dose g-1; Concentration (Rattus norvegicus [15]): 0.86 % dose g-1; Concentration (Rattus norvegicus [16]): 1.05 % dose g-1; Concentration (Rattus norvegicus [17]): 0.158 % dose g-1; Concentration (Rattus norvegicus [18]): 0.46 % dose g-1
3 | C[C@H](N)[C@H](O)c1cccc(O)c1 (stereo in doubt; form 2) [METARAMINOL] | 0.17 | – | 0.72 | 0.51 | 0.05 | 24 | 57 | 0.73 | 0.009 | 0.13 | – | 0.88 | -86 | -83 | Change (Rattus norvegicus [19]): 155%; Change (Rattus norvegicus [20]): -80%; Change (Rattus norvegicus [21]): -86%; Change (Rattus norvegicus [23]): -76%
4 | [3H][C@](O)(CN)c1ccc(O)c(O)c1 [[3H]NOREPINEPHRINE] | 0.09 | 0.27 | 0.74 | 0.16 | 0.03 | – | 9 | 0.52 | 0.017 | 0.18 | 0.04 | 0.81 | -92 | -94 | Change (Rattus norvegicus [25]): -71%; Change (Rattus norvegicus [26]): -20%; Change (Rattus norvegicus [27]): -85%; Change (Rattus norvegicus [28]): -92%; [3H] concentration (Canis familiaris [29]): 19
